High-throughput results deposited in PubChem by several laboratories.
This is a sample that favours compounds with a hit; in the whole collection about 4.8% have one here.
UPR XBP1 act – activators of adaptive arm of unfolded protein response (XBP1); CHO-XBP1 luciferase reporter, IRE1-XBP1 UPR activation, luminescence; percent of tunicamycin response, DMSO as zero; activation, % at 20 µM; 0.33% of 330,000 active; AID 463104;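 active means versus positive control, 20 µM dose yields 30% or more activation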;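 further: 100% = tunicamycin at 10 µg/mL and 0% = DMSO only wells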
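Material: CHO cell line with stable XBP1 luciferase reporter; schedule: 16-18 h cell attachment at 37 °C, then 6 h compound exposure; signal: glow luminescence from Steady-Glo reagent; medium: serum-containing F12 medium, 10% FBS; benchmarks: tunicamycin 10 µg/mL and vehicle-only wells; read-out: percent activation relative to tunicamycin reference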
CSC inhib – cancer stem cell inhibition. inhibition, % at 7.5 µM. AID 2717. cancer stem cell-like cells viability, luminescence. 1.1% of 300,000 active; in the data active means inhibition above about 75%; tested in HMLE shEcad cells
Mdm2-MdmX inh – inhibitors of human Mdm2/MdmX interaction; 3% of 330,000 active; SaOS-2 split-luciferase Mdm2/MdmX complementation, luminescence; O15151+Q00987; inhibition, % at 8 µM;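 active means inhibition of at least 50% at 8 µM in the primary screen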
Target sequence (O15151 whole entry, looked up): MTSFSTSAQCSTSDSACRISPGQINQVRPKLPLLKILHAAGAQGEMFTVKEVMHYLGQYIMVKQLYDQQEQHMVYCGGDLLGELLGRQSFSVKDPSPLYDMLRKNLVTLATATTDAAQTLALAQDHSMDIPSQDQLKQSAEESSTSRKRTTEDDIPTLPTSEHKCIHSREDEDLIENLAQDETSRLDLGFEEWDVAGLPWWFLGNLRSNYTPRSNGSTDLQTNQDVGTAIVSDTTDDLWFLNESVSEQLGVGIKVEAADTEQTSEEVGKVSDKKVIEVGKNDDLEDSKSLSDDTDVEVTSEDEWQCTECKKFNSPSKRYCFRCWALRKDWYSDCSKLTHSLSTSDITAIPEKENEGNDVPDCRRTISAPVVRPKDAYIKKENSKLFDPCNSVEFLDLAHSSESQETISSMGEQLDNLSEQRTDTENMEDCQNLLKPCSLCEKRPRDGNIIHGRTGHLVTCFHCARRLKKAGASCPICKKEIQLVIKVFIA
Target sequence (Q00987 whole entry, looked up): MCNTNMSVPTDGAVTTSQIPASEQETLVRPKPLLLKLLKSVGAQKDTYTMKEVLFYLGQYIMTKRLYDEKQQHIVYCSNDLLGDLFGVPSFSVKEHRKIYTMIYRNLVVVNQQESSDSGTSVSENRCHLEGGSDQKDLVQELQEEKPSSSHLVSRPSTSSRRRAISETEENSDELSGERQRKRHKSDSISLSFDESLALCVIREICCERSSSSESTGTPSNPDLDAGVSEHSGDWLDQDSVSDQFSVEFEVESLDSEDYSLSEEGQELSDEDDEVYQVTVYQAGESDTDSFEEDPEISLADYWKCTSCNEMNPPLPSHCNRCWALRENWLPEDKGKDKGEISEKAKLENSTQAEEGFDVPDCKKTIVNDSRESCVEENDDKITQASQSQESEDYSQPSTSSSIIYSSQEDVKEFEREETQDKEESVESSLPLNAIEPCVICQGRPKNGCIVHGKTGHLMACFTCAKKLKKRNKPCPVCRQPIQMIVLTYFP
SKKanGAS inh – SKKanGAS growth inhibition | S. pyogenes SKKanGAS, kanamycin growth, BacTiter-Glo, 6 h | AID 1662 | inhibition, % at 7.5 µM | 1.3% of 300,000 active;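 active means mean replicate score, as percent of positive control median, at least 50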;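 further: strain carries kanamycin resistance gene driven by streptokinase promoter and grows in 40 µg/ml kanamycin; loss of luminescence reflects streptokinase promoter inhibition or plain growth inhibition; 0% = median of DMSO wells and 100% = positive control at its reference dose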
UPR CHOP act – apoptotic UPR (CHOP) activation. CHO-CHOP luciferase reporter, luminescence; percent of tunicamycin response over DMSO baseline. activation, % at 10 µM. 0.34% of 330,000 active;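 active means at 10 µM dose, activation of 40% or more, normalized to positive control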;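 further: 100% = tunicamycin at 10 µg/mL and 0% = DMSO alone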
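Test system: CHO CHOP reporter cells. Input: 500 CHO-CHOP cells per well. Medium: F12 with 10% FBS. Technique: luciferase luminescence. Measure: percent activation relative to tunicamycin control. Dosing: 10 µM compound, 0.5% DMSO. Timing: 16-18 h cell attachment, then 6 h compound exposure, 37 °C.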
Beta apoptosis – blocks beta cell apoptosis; INS-1E cytokine-induced death, ATP luminescence, 48 h; percent of positive-control rescue, neutral wells zero; protection from apoptosis, % (no concentration beside the values); 0.8% of 300,000 active; AID 435005;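 active means Every replicate reaches about 75%, or at least half do and their mean reaches it too, limit read from the data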;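 further: 0% = cytokine-treated negative control wells and 100% = positive control rescue; higher means more ATP so stronger rescue from cytokine killing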
Mdm2-MdmX conf – confirmation of human Mdm2/MdmX interaction inhibitors; shares compounds with Mdm2-MdmX inh; Mdm2-MdmX binding, luminescent assay; inhibition, % at 8 µM; 55% of 10,000 active; AID 489028; in the data active means inhibition above about 40%
FLuc counter – counter-screen for Mdm2/MdmX inhibitors: full-length luciferase | shares compounds with Mdm2-MdmX inh | SaOS-2 full-length luciferase counterscreen, luminescence | inhibition, % at 8 µM | 77% of 6,200 active;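 active means mean inhibition at 8 µM reaching about 37%, which flags the compound as non-specific, limit read from the data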;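 further: p53-null SaOS-2 cells with luciferase driven by a doxycycline-inducible promoter; compound on cells about two nights before reading with doxycycline added after day one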
The depositor's hits bear a star; / = no result given.

SMILES | UPR XBP1 act | CSC inhib | Mdm2-MdmX inh | SKKanGAS inh | UPR CHOP act | Beta apoptosis | Mdm2-MdmX conf | others
COc1ccccc1-c1oc2ccccc2c1C#CC1(N)CCCCC1 | 13.9 | 130.2* | 73.5* | / | 2.2 | 6.9 | 33.9
CCOc1ccc(OCC(=O)Nc2ccccc2N2CCCC2)cc1 | -3.5 | -6.6 | 50.7* | 17.5 | 6.4 | -3.8 | 71.7* | FLuc counter=60.3*
CN(C)C(CNC(=O)c1ccc(C(F)(F)F)cc1)c1ccco1 (stereo not drawn) | -3.8 | -8.8 | 10.9 | -5.5 | 4.0 | -5.9 | /
COc1nc(-c2cccs2)cc(-c2ccc(C)cc2)c1C#N | -1.0 | 48.6 | 51.9* | -9.2 | -0.8 | -1.3 | 55.1* | FLuc counter=67.2*
CCSc1ncc(Cl)c(C(=O)Nc2sc3c(c2C(=O)NCc2cccnc2)CCCC3)n1 | 15.4 | / | 60.3* | 5.0 | 2.2 | / | 9.2
COc1ccc(-c2c(-c3cc(OC)cc(OC)c3)n(C)c3ccc(-c4ccc(OC)c(F)c4)cc23)cc1 | -2.1 | 23.0 | 16.8 | / | -1.6 | 8.5 | /
Cc1ccccc1NC(=O)c1ccc(CN2CCC(Cc3ccccc3)CC2)cc1 | -2.9 | -6.3 | 57.6* | -0.1 | -0.2 | 4.2 | 35.0 | FLuc counter=81.8*
CC1CCCC(C)N1/N=C/c1ccc(O)c(O)c1 (stereo not drawn) | 1.4 | 21.3 | 13.9 | 1.3 | -0.2 | -0.2 | /
Cc1nnc2ccc(-c3cccc(NS(=O)(=O)c4ccccc4[N+](=O)[O-])c3)nn12 | 0.2 | 23.5 | 56.2* | 38.1 | -1.6 | 13.1 | 54.6* | FLuc counter=82.0*
CCn1c(=O)cc(SCC(=O)Nc2cc(OC)c(OC)c(OC)c2)c2ccccc21 | 3.6 | 8.0 | 52.5* | -0.8 | -1.5 | -4.0 | 18.8
O=C(COc1ccccc1)Nc1ccccc1N1CCCCC1 | 0.7 | 1.8 | -6.8 | 20.5 | -1.9 | 1.7 | /
COc1cc2c(cc1OC)-c1cc(Nc3ccc4c(c3)OCCO4)nc(=O)n1CC2 | -4.4 | 17.9 | 67.7* | 10.0 | -2.5 | 20.9 | 44.8* | FLuc counter=52.1*
COc1cc(C(=O)Oc2ccccc2/C=N/NC(=O)c2ccc(C)c(Cl)c2)cc(OC)c1OC | 0.8 | 24.0 | 57.6* | 13.1 | 2.5 | 93.0* | 27.2
CCOc1cc2c(cc1OCC)CN(CC(=O)Nc1ccccc1C(=O)NC1CC1)CC2 | -1.3 | / | 11.7 | / | 0.7 | -4.5 | /
CCc1cc(=O)n2[nH]c(C)c(-c3ccc(OC)cc3)c2n1 | -3.3 | 13.1 | -2.2 | -2.2 | 1.2 | 1.4 | /
Cn1c(CNC(=O)c2ccco2)nnc1SCC(=O)Nc1ccc(Cl)cc1 | 2.1 | 12.8 | -3.1 | -5.9 | 4.4 | / | /
CCCNC(=O)C1(CC2CC(c3ccccc3)=NO2)CCN(C(=O)C2CCCC2)CC1 (stereo not drawn) | -3.5 | 2.7 | 10.0 | / | -0.1 | -0.7 | /
COc1ccc(CCNC(=O)[C@@H](NC(=O)N2CC(=O)Nc3ccccc32)C(C)C)cc1OC | -2.1 | -12.1 | 9.3 | -4.3 | 2.1 | / | /
COC(=O)c1ccc(CNC(=O)c2ccc3c(c2)OCCO3)cc1 | 0.6 | 0.3 | 16.4 | 3.7 | 3.1 | -6.6 | /
Cc1ccc2[nH]cc(/C=C/c3cc[n+](C)cc3)c2c1 | -2.0 | -9.5 | 71.6* | -5.8 | -1.2 | 120.8* | 61.4* | FLuc counter=56.9*
CC(NC(=O)COC(=O)c1ccccc1O)C1CC2CCC1C2 (stereo not drawn) | 3.3 | -20.7 | 15.3 | / | 3.5 | -3.0 | /
OC(COc1cccc2ccccc12)CN1CCCC1 (stereo not drawn) | -0.7 | / | 29.3 | -3.8 | 0.1 | -1.8 | /
CCN1C(=O)c2cccc3c(S(=O)(=O)N(C(C)=O)c4ccc(OC(C)=O)cc4)ccc1c23 | 7.1 | 6.7 | 61.1* | / | -0.5 | 14.3 | 1.4
N#CCCn1cc(/C=C2\NC(=S)N(c3ccccc3)C2=O)c(-c2ccc(-c3ccccc3)cc2)n1 | -0.3 | -2.2 | 63.3* | 8.8 | 2.9 | 6.2 | 18.6
Cc1ccc(C(C)C)c(OCC(=O)Nc2sc3c(c2C#N)CC(C)(C)NC3(C)C)c1 | 3.7 | 65.2 | 59.0* | 0.0 | 4.1 | 29.3 | 30.7 | FLuc counter=81.2*
SMILES | UPR XBP1 act | CSC inhib | Mdm2-MdmX inh | SKKanGAS inh | UPR CHOP act | Beta apoptosis | Mdm2-MdmX conf | others
CCn1ccc(C(=O)Nc2ncc(C)s2)n1 | -6.2 | -7.5 | -37.9 | 13.4 | 1.4 | -0.6 | /
Cc1cc(C)c2c(N)c(C(=O)Nc3ncc(C)s3)sc2n1 | -7.6 | / | 78.8* | / | -10.2 | 14.0 | 81.1* | FLuc counter=54.8*
CC(C)CCN1C(=O)c2ccc(C(=O)OCC(=O)N(CC(C)C)C3CCS(=O)(=O)C3)cc2C1=O (stereo not drawn) | -1.1 | -34.2 | -6.4 | / | 0.5 | 3.1 | /
Cc1ccc(N=C(NOCc2ccc(Cl)cc2Cl)c2nonc2N)c(C)c1 | -1.0 | 0.7 | 29.8 | 33.7 | -0.9 | 10.7 | /
COc1cc(OC)c2c(-c3cccc(-c4sccc4C(C)=O)c3)cc(=O)oc2c1 | 29.9 | / | 71.9* | / | 0.1 | / | 54.5* | FLuc counter=55.1*
COc1ccc(C(=O)c2no[n+]([O-])c2C(=O)c2ccc(OC)cc2)cc1 | -9.2 | -40.0 | 62.5* | -13.5 | -3.9 | -12.7 | 26.4
Nc1ccc(Nc2nc3ccccc3[nH]2)cc1 | -3.1 | -8.0 | 16.6 | 5.9 | -0.3 | / | /
COCCN(C(=O)CSCC(=O)Nc1cccc(C)c1)c1c(N)n(Cc2ccccc2)c(=O)[nH]c1=O | 0.0 | -4.9 | -5.7 | -7.4 | -0.2 | / | /
OCCN1CCN(c2ncnc3ccc(Br)cc23)CC1 | -5.0 | / | 51.1* | -3.0 | 1.4 | / | 60.4* | FLuc counter=44.8*
CC(=O)c1ccc(NC(=O)Nc2ccc3c(c2)N(C)C(=O)CS3)cc1 | 2.6 | -1.6 | 69.0* | 18.0 | 3.9 | -5.8 | 35.0
COc1ccc(/C(C)=N/NC(=O)c2nnn(-c3nonc3N)c2-c2ccccc2)cc1 | 8.3 | / | 60.8* | 2.0 | 0.5 | -4.1 | 9.3
CCN(c1ccccc1)S(=O)(=O)c1ccc(Oc2ccccc2C(C)=O)nc1 | 0.8 | -10.4 | 7.6 | / | -2.0 | 0.8 | /
CSc1nc(N)nc2c1ncn2CC(=O)NCCNc1ccc([N+](=O)[O-])cn1 | -1.9 | / | 1.1 | / | 1.5 | -1.4 | /
Cc1cc(-c2nnc(SCC(=O)Nc3ccc(F)cc3F)n2N)n[nH]1 | 1.9 | -14.0 | 24.3 | -0.6 | 1.1 | -5.0 | /
Cc1ccc(-n2nnnc2SC(C(=O)c2c[nH]c3ccccc23)c2ccccc2)cc1 (stereo not drawn) | -1.8 | 85.5* | 59.5* | 33.5 | 2.0 | 1.5 | 65.2* | FLuc counter=56.1*
CN1CCN(S(=O)(=O)c2cccc(C(=O)N(C)CC(=O)Nc3ccc(F)c(F)c3F)c2)CC1 | 0.6 | -8.3 | 5.4 | -9.3 | 0.2 | / | /
